CHOP inh – inhibitors of CHOP promoter induction, primary screen, cell-based, unfolded protein response, luciferase reporter | inhibition, % at 10 µM | 220,000 tested, 3.8% active | CHO-K1 CHOP-promoter luciferase, tunicamycin-induced, 15-18 h | AID 2732, 2010;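 active = compounds that reduced the stress-induced luciferase reporter signal by more than about 70% of percent inhibition, limit read from the data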;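 note: 0% = tunicamycin plus vehicle and 100% = wells without tunicamycin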
Jurkat NFkB inh – inhibitors of induced NF-kB luciferase reporter, primary screen, TCR NF-kB activation inhibitor project, cell-based, luminescence, uHTS; inhibition, % at 4 µM; Jurkat, PMA/ionomycin-induced NF-kB luciferase reporter; 330,000 tested, 0.53% active; in the data active = inhibition above about 50%
Gli-Sufu block – Gli-Sufu pathway antagonists, primary screen, luciferase luminescence, Sufu-KO-LIGHT cells, uHTS. Sufu-KO-LIGHT fibroblasts, Gli luciferase reporter luminescence. inhibition, % at 5 µM. 340,000 tested, 0.74% active. AID 588413, 2011;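 active = inhibition above about 55%, limit read from the data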;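 note: 0% = DMSO-treated cells and 100% = wells with medium but no cells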
UPR XBP1 act – activators of adaptive XBP1 UPR arm, primary screen, cell-based, CHO-XBP1 luciferase reporter, luminescence, uHTS; IRE1-XBP1 UPR activation; percent of tunicamycin response, DMSO as zero; activation, % at 20 µM; 330,000 tested, 0.33% active;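 active = versus positive control, 20 µM dose yields 30% or more activation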;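 note: 100% = tunicamycin at 10 µg/mL and 0% = DMSO only wells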
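Assay system: CHO-XBP1 luciferase reporter cells; Schedule: 6 h treatment, 37 °C; Detection: glow luminescence from Steady-Glo reagent; Benchmarks: high control tunicamycin 10 µg/mL final, low control DMSO vehicle only.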
UPR CHOP act – activators of apoptotic CHOP UPR arm, primary screen, cell-based, CHO-CHOP luciferase reporter, luminescence, uHTS | UPR activation; percent of tunicamycin response over DMSO baseline | activation, % at 10 µM | 330,000 tested, 0.34% active | AID 449763, 2010;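 active = at 10 µM dose, activation of 40% or more, normalized to positive control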;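 note: 100% = tunicamycin at 10 µg/mL and 0% = DMSO alone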
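System: CHO CHOP reporter cells. Amount: 500 cells per well. Buffer or medium: F12 medium, 10% FBS. Compound dosing: one dose, 10 µM in 0.5% DMSO. Incubation: 6 h compound exposure at 37 °C after overnight seeding. Technique: Steady-Glo luciferase luminescence. Benchmarks: tunicamycin and DMSO controls.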
697 NFkB inh – inhibitors of PMA/ionomycin-induced NF-kB reporter, 697 cells, primary screen, B-cell NF-kB inhibitor project, cell-based, luminescence, uHTS. 697 B-cell NF-kB luciferase reporter, 16 h. inhibition, % at 4 µM. 330,000 tested, 0.33% active. AID 435022, 2010; in the data active = inhibition above about 35%
* marks the source's active call; other numbers are inactive results. A selection: hits, their analogues and other compounds. The true share with any hit is near 3.9%.

For Cc1nc(N2CCCCC2)c2c(C)c(C(=O)Nc3cccc(C(F)(F)F)c3)sc2n1 the results were CHOP inh 34.8, Jurkat NFkB inh -15.0, Gli-Sufu block -7.6, UPR XBP1 act -2.5, UPR CHOP act -2.1 and 697 NFkB inh -11.1.
Screening CCC(=O)NC(=S)Nc1ccc(NC(=O)c2ccc([N+](=O)[O-])cc2Cl)cc1 returned CHOP inh 20.8, Jurkat NFkB inh -1.7, Gli-Sufu block -5.4, UPR XBP1 act 0.4, UPR CHOP act -2.4 and 697 NFkB inh 11.8.
O=C(CCCN1C(=O)/C(=C/c2ccccc2Cl)SC1=S)N1CCCC1 was read as Jurkat NFkB inh -5.3, Gli-Sufu block -4.2, UPR XBP1 act -6.0, UPR CHOP act 0.1 and 697 NFkB inh 7.3.
CCN(C(=O)COC(=O)CNS(=O)(=O)c1ccc(SC)c([N+](=O)[O-])c1)C1CCCCC1 was read as Jurkat NFkB inh 1.0, Gli-Sufu block -13.7, UPR XBP1 act -1.1, UPR CHOP act 1.5 and 697 NFkB inh 8.3.
For COc1cc(C(=O)Nc2cccc(-c3nc4cc(C)ccc4o3)c2)cc(OC)c1OC the results were CHOP inh 74.8*, Jurkat NFkB inh -27.4, Gli-Sufu block 21.7, UPR XBP1 act 1.6, UPR CHOP act 4.6 and 697 NFkB inh -68.8.
For Cc1ccc(-n2ncc3c2CCCC3NC(=O)c2ocnc2C)cc1C (centres undefined) the results were Jurkat NFkB inh 45.4, Gli-Sufu block 58.8*, UPR XBP1 act -6.8, UPR CHOP act 3.4 and 697 NFkB inh 27.4.
For CCCn1c(Cc2ccccc2)nnc1SC(C)C(=O)NC1CC1 (centres undefined) the results were Jurkat NFkB inh 11.1, Gli-Sufu block 2.6, UPR XBP1 act -1.5, UPR CHOP act 1.2 and 697 NFkB inh 15.6.
Screening CC(=O)c1c(O)cc(O)cc1O returned Gli-Sufu block 5.2.
Cc1ccc([C@@H]2CC=C(C(=O)O)[C@H](c3cccc(F)c3)N2S(=O)(=O)c2ccccc2C)cc1 was read as Jurkat NFkB inh 5.8, Gli-Sufu block 8.2, UPR XBP1 act -0.7, UPR CHOP act 0.8 and 697 NFkB inh -5.3.
For CCCCCCC1CC(CC(=O)Nc2ccc([N+](=O)[O-])cc2)C(=O)O1 (centres undefined) the results were CHOP inh 94.8*, Jurkat NFkB inh -14.9, Gli-Sufu block 1.9, UPR XBP1 act -2.6, UPR CHOP act 0.6 and 697 NFkB inh 9.7.
`Cc1nn(CC(=O)c2ccc3c(c2)OCCO3)c(=O)c(C#N)c1C` gave Jurkat NFkB inh 14.7, Gli-Sufu block 4.3, UPR XBP1 act -2.1, UPR CHOP act 0.6 and 697 NFkB inh 7.8.
COc1cccc(NC(=O)CN(C)C(=O)c2cc(-c3ccccc3)nn2-c2ccccc2)c1 was read as Jurkat NFkB inh 10.7, Gli-Sufu block -2.9, UPR XBP1 act -4.2, UPR CHOP act 0.3 and 697 NFkB inh 8.0.
Screening CCC(=O)NC(c1ccc(Cl)cc1Cl)c1ccc2cccnc2c1O (centres undefined) returned Jurkat NFkB inh 37.2, Gli-Sufu block 89.4*, UPR XBP1 act 2.8, UPR CHOP act 0.8 and 697 NFkB inh -99.4.
For CCOc1ccccc1/C=N/NC(=O)Cc1csc(Nc2cccc(C(F)(F)F)c2)n1 the results were CHOP inh 52.4, Jurkat NFkB inh 12.3, Gli-Sufu block 0.6, UPR XBP1 act 1.9, UPR CHOP act -0.6 and 697 NFkB inh 22.4.
Screening O=C(CSc1nc2ccccc2c(=O)n1Cc1ccc(Cl)cc1)NCc1cccs1 returned CHOP inh 73.0*, Jurkat NFkB inh -1.6, Gli-Sufu block 3.7, UPR XBP1 act -2.8, UPR CHOP act -0.2 and 697 NFkB inh 0.6.
CCCC(c1nnnn1CS(=O)(=O)c1ccc(C)cc1)N1CCC(C(N)=O)CC1 (centres undefined) was read as Jurkat NFkB inh -8.3, Gli-Sufu block -4.8, UPR XBP1 act -3.5, UPR CHOP act 2.1 and 697 NFkB inh 10.4.
For O=C(CCc1nnc(Cc2cccc(C(F)(F)F)c2)o1)NC1CC1 the results were CHOP inh 78.0*, Jurkat NFkB inh 5.1, Gli-Sufu block -14.1, UPR XBP1 act -0.4, UPR CHOP act 2.0 and 697 NFkB inh -1.5.
Screening O=C(COC(=O)c1c2c(nc3ccccc13)/C(=C\c1cccs1)CCC2)Nc1ccccc1 returned CHOP inh 20.6, Jurkat NFkB inh -0.3, Gli-Sufu block 5.3, UPR XBP1 act 4.0, UPR CHOP act 1.9 and 697 NFkB inh -25.5.
`S=C(Nc1ccccc1Cl)Nc1ccc(Cl)cc1Cl` gave CHOP inh 1.2, Jurkat NFkB inh -5.3, Gli-Sufu block -3.7, UPR XBP1 act -0.8, UPR CHOP act -1.7 and 697 NFkB inh 5.0.
`O=C(COC(=O)CC12CC3CC(CC(C3)C1)C2)Nc1ncc(Cl)cc1Cl` gave CHOP inh 77.4*, Jurkat NFkB inh -16.1, Gli-Sufu block -5.9, UPR XBP1 act -0.9, UPR CHOP act 1.6 and 697 NFkB inh -16.6.
Screening CCCCn1c(N)c(N(CCOC)C(=O)c2cc3c(s2)CCC3)c(=O)[nH]c1=O returned Jurkat NFkB inh 0.5, Gli-Sufu block 1.4, UPR XBP1 act 2.1, UPR CHOP act 2.2 and 697 NFkB inh 8.7.
CCn1c(SCC(=O)Nc2nc(-c3ccc(C)cc3)cs2)nnc1-c1ccccc1O was read as CHOP inh 85.8*, Jurkat NFkB inh -7.9, Gli-Sufu block 2.8, UPR XBP1 act -2.3, UPR CHOP act 2.9 and 697 NFkB inh -56.6.
For FC(F)Oc1ccc(-n2cc(-c3ccc(Cl)cc3)[n+]3c2CCCCC3)cc1 the results were CHOP inh -1.1, Jurkat NFkB inh -2.6, Gli-Sufu block 47.2, UPR XBP1 act -2.9, UPR CHOP act -0.6 and 697 NFkB inh -10.7.
For COCCn1c(-c2ccc(OC(F)(F)C(F)C(F)(F)F)cc2)nc2c1c(=O)[nH]c(=O)n2CC(C)C (centres undefined) the results were CHOP inh 73.3*, Jurkat NFkB inh -13.9, Gli-Sufu block 3.1, UPR XBP1 act -2.4, UPR CHOP act -1.6 and 697 NFkB inh -6.6.
O=C(Cn1nc(-c2ccccc2)ccc1=O)N1CCCCC1 was read as Jurkat NFkB inh 3.2, Gli-Sufu block -0.2, UPR XBP1 act -1.1, UPR CHOP act 1.3 and 697 NFkB inh 0.2.
Screening O=C(NNC(=O)c1cc(-c2ccc(Cl)c(Cl)c2)nc2ccccc12)Nc1ccccc1 returned CHOP inh 89.2*, Jurkat NFkB inh -8.5, Gli-Sufu block 16.6, UPR XBP1 act 4.6, UPR CHOP act 1.2 and 697 NFkB inh 22.0.
